High-throughput results: PubChem BioAssay, several laboratories
Most compounds without a hit are left out; they make up all but 29% or so of the library.
CYP2C19 inh = inhibitors of human CYP2C19; P33261; CYP2C19 Supersomes, luciferin-H EGE luminescence, 30 min; inhibition, % at 5 µM; hit rate 21% among 96,000; AID 778;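 active = CYP2C19 inhibition above a set limit at 5 µM in the primary screen, cut at about 50% in these data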
Target sequence (P33261 whole entry, looked up): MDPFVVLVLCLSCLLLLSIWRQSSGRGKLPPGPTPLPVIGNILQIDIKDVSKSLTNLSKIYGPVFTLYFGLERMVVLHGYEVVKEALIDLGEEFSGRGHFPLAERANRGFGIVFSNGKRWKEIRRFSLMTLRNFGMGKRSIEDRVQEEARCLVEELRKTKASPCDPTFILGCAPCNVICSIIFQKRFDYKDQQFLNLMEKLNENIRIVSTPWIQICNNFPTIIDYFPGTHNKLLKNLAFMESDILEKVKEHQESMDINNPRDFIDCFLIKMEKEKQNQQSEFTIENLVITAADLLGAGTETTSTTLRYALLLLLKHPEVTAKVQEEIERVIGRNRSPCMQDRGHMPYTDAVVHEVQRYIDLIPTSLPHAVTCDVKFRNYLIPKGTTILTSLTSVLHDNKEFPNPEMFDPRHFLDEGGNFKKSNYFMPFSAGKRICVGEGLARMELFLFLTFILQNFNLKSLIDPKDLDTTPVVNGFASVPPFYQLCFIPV
E coli WT exp = E. coli BW25113 growth inhibition, expanded screen | OD600 absorbance | growth inhibition, % at 100 µM | hit rate 0.15% among 98,000;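 active = growth inhibition above about 50% at one test dose, limit read from the data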;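 note: growth measured after 20 h incubation at 37 °C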
tolC growth inh = growth inhibitors of E. coli BW25113 tolC mutant; OD615; hit rate 2.2% among 65,000; growth inhibition, % at 10 µM (by protocol); AID 573;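 active = growth inhibition at or above a cutoff equal to the mean over every tested compound plus 3 SD, cut at about 60% in these data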;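 note: growth measured after 20 h incubation at 37 °C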
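Test system: tolC-deleted E. coli BW25113 | Medium: LB with kanamycin 50 µg/mL | Compound dosing: Single concentration, 10 µM final per compound | Schedule: 37 °C, 20 h exposure | Measured by: OD at 615 nm | Evaluation: Percent growth inhibition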
CYP2C9 activ = increases human cytochrome P450 2C9 activity. P11712. recombinant CYP2C9, luciferin-H conversion, luminescence; active compounds read high; factor 1 = untreated enzyme, 0 = blocked. activation factor at 5 µM. hit rate 1.4% among 96,000. AID 1024;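 active = activation factor of 2 or more for CYP2C9 at a 5 µM dose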
CYP2C9 inhib = inhibitors of human CYP2C9. CYP2C9 Supersomes, luciferin-H conversion, luminescence. hit rate 20% among 96,000. inhibition, % at 5 µM. AID 777. P11712;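 active = blocking of liver enzyme CYP2C9 beyond about 50% at 5 µM, limit read from the data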
CYP2C19 activ = activators of human cytochrome P450 2C19; P33261; recombinant CYP2C19, luciferin-H EGE luminescence; active compounds read high; 0 = fully inhibited enzyme, 1 = untreated enzyme; activation factor at 5 µM; 96,000 tested, under 10 active; AID 1025;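 active = activation factor of at least 2 at 5 µM in the primary screen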
Numbers stand for hits; – = inactive; · = no result given.

SMILES	CYP2C19 inh	E coli WT exp	tolC growth inh	CYP2C9 activ	CYP2C9 inhib	CYP2C19 activ
O=C1Nc2ccccc2C(O)(C(=O)NCc2ccc3c(c2)OCO3)N1c1ccccc1 (stereo not given)	–	–	–	–	–	–
COc1ccc(NC(=O)CSc2nc3c(c(=O)n2-c2ccc(F)cc2)SCC3)cc1	–	–	–	–	62.4	–
COc1ccccc1C(=O)Nc1nc(-c2ccc(S(=O)(=O)N3CCOCC3)cc2)cs1	–	–	·	–	–	–
COc1ccc(NC2CS(=O)(=O)CC2NCc2ccco2)cc1 (stereo not given)	89	–	–	–	–	–
Cc1nn(C)c(C)c1S(=O)(=O)N(CC(=O)N1CCc2ccccc2C1)c1ccc(C(C)C)cc1	96	–	·	–	81	–
O=C(CNC(=O)Cc1ccccc1)NCC(=O)OCC(=O)c1cccc2ccccc12	–	–	·	3.6	–	–
Cc1nn(Cc2ccc([N+](=O)[O-])cc2)c(=O)n1-c1cccc(F)c1	–	–	·	–	–	–
CCOC(=O)CSc1nc2ccccc2c(=O)n1C1CCCC1	–	–	–	–	–	–
COc1ccccc1CN1CCN(C(CC(C)C)c2nnnn2Cc2cccs2)CC1 (stereo not given)	92	–	–	–	58	–
O=C(Nc1nc(-c2cccc([N+](=O)[O-])c2)cs1)C(c1ccccc1)c1ccccc1	–	–	·	–	73.9	–
Cc1ccc(CCNC(=O)C2CCN(C(=O)c3sccc3-n3cccc3)CC2)cc1	–	–	–	–	–	–
Cn1c(C(=O)N2CCCC(C(=O)N3CCN(C(=O)c4ccco4)CC3)C2)cc2sccc21 (stereo not given)	–	–	–	–	–	–
Cc1cc(Cl)cc(C)c1OCCCCN1CCOCC1	54	–	–	–	–	–
O=C(Cc1cccs1)N1CCC(c2nc3c(nnn3Cc3ccc(F)cc3)c(=O)[nH]2)CC1	–	–	–	–	95.6	–
CC(C)c1ccc(CNc2cc(N3CCCC3)ccc2[N+](=O)[O-])cc1	–	–	·	–	53	–
Cc1ccccc1Nc1nc(N)nc(CSc2nnc(-c3ccccc3)n2C)n1	–	–	·	–	–	–
CN1CCN(CC(=O)O)CC1	–	–	·	–	54	–
Cc1ccc(NC(=O)CSC2=C(C#N)C(c3ccco3)C3=C(CC(C)(C)CC3=O)N2)cc1 (stereo not given)	93	–	69	–	96	–
COc1ccc(C(c2nnnn2CC2CCCO2)N2CCN(c3cccc(C)c3C)CC2)cc1 (stereo not given)	–	–	–	–	66	–
CS(=O)(=O)N(CC(N)=O)Cc1ccc(Cl)cc1	–	–	–	–	–	–
CC(C)c1nc2cc3ccccc3cc2[nH]1	–	–	–	–	–	–
O=C(Nc1nnc(CC(=O)N2CCCC2)s1)c1cnccn1	·	·	–	·	·	·
COc1cc(-c2nnc(SCc3c(F)cccc3Cl)o2)cc(OC)c1OC	–	–	–	–	58	–
Cc1nc2c(sc3nc4c(cc32)COC(C)(C)C4)c(=O)o1	–	–	·	–	72	–
COc1c(N2CCNC(C)C2)c(F)cc2c(=O)c(C(=O)O)cn(C3CC3)c12 (stereo not given)	·	·	97	·	·	·
SMILES	CYP2C19 inh	E coli WT exp	tolC growth inh	CYP2C9 activ	CYP2C9 inhib	CYP2C19 activ
Cc1cc(C)c(S(=O)(=O)c2ccccc2)c(OC(=O)c2cc(F)c(F)cc2Cl)n1	–	–	·	–	–	–
O=C(N1CCCC1)n1c(Cc2ccccc2)nc2ccccc21	–	–	–	–	–	–
CC(=O)N1CCN=C1SCc1ccc(Cl)cc1	–	–	–	–	–	–
CC(=O)Nc1ccc(Oc2cc(C#N)c(C#N)cc2N2CCCCCC2)cc1	·	–	–	·	·	·
Cc1ccc(C(=O)N2CCN(c3ccc(Cl)cc3)CC2)cc1	54.2	–	–	–	51.4	–
COC(=O)c1cc(NCc2ccc3c(c2)OCO3)ccc1N1CCOCC1	76.8	–	·	–	52.1	–
Cc1ccccc1Nc1nc(N)nc(CSc2nnc3sc4ccccc4n23)n1	–	–	–	2.4	–	–
COc1ccc(-c2ncncc2-c2csc(C)n2)c(O)c1	89	–	–	–	–	–
Cc1c(C#N)c2ccccc2n1CC(=O)N1CCc2ccccc2C1	–	·	–	–	–	–
COc1cccc(NC(=O)COc2ccccc2C(N)=O)c1	–	–	–	–	–	–
CN(CC(=O)Nc1cccnc1)S(=O)(=O)c1ccccc1	–	–	·	–	–	–
